According to ChEMBL document CHEMBL4425094, “Novel Benzo[a]quinolizidine Analogs Induce Cancer Cell Death through Paraptosis and Apoptosis” (J Med Chem, 2016):

Tests used:
[1] = system: MDA-MB-231; assay: Cytotoxicity against human MDA-MB-231 cells assessed as cell growth inhibition after 24 hrs by MTT assay; type: functional, cell-based; details: MDA-MB-231, 24 h
Procedure, shortened: (§1)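 Cells seeded 24 h in RPMI 1640 + 10% FBS. RWPE-1 was kept in K-SFM with bovine pituitary extract and EGF. Cells then exposed to compounds for 24 h at 37 °C, 5% CO2, with DMSO vehicle and docetaxel as positive control. MTT added for 4 h, absorbance read at 570 nm. Triplicate runs, IC50 reported as mean of three experiments.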

[2] = system: HeLa; assay: Cytotoxicity against human HeLa cells assessed as cell growth inhibition after 24 hrs by MTT assay; type: functional, cell-based; procedure, shortened: as §1
[3] = system: K562; assay: Cytotoxicity against human K562 cells assessed as cell growth inhibition after 24 hrs by MTT assay; type: functional, cell-based; details: K562, 24 h; procedure, shortened: as §1
[4] = system: PC-3; assay: Cytotoxicity against human PC3 cells assessed as cell growth inhibition after 24 hrs by MTT assay; type: functional, cell-based; details: PC-3, 24 h; procedure, shortened: as §1
[5] = system: DU-145; assay: Cytotoxicity against human DU145 cells assessed as cell growth inhibition after 24 hrs by MTT assay; type: functional, cell-based; details: DU-145, 24 h; procedure, shortened: as §1
[6] = system: MCF7; assay: Cytotoxicity against human MCF7 cells assessed as cell growth inhibition after 24 hrs by MTT assay; type: functional, cell-based; details: MCF7, 24 h; procedure, shortened: as §1
[7] = system: RWPE-1; assay: Cytotoxicity against human RWPE1 cells assessed as cell growth inhibition after 24 hrs by MTT assay; type: cell-based; details: RWPE-1, 24 h; procedure, shortened: as §1

Structure (SMILES)	IC50 [1]	IC50 [2]	IC50 [3]	IC50 [4]	IC50 [5]	IC50 [6]	IC50 [7]
Cc1cc(C)cc(COc2cc3c(cc2OCc2cc(C)cc(C)c2)CN(C(=O)OC(C)(C)C)CC3)c1	> 20 µM	> 20 µM	> 20 µM	> 20 µM	> 20 µM	> 20 µM	> 20 µM
COc1ccc([C@@H]2C[C@H](O)C[C@H]3c4cc(OCc5cc(C)cc(C)c5)c(OCc5cc(C)cc(C)c5)cc4CCN23)cc1OC	> 20 µM	> 20 µM	> 20 µM	> 20 µM	> 20 µM	> 20 µM	> 20 µM
COc1cc2c(cc1OC)[C@@H]1C[C@@H](O)C[C@@H](c3ccccc3)N1CC2	> 20 µM	> 20 µM	> 20 µM	> 20 µM	> 20 µM	> 20 µM	> 20 µM
CCCCCCCCCCCCCCCCOc1cc2c(cc1OCCCCCCCCCCCCCCCC)[C@@H]1C[C@H](O)C[C@@H](C)N1CC2	> 20 µM	> 20 µM	> 20 µM	> 20 µM	> 20 µM	> 20 µM	> 20 µM
CC1(C)CC(=O)C[C@H]2c3cc(OCc4ccccc4)c(OCc4ccccc4)cc3CCN21	> 20 µM	> 20 µM	> 20 µM	> 20 µM	> 20 µM	> 20 µM	> 20 µM
c1ccc(COc2cc3c(cc2OCc2ccccc2)[C@@H]2CCC[C@@H](c4ccccc4)N2CC3)cc1	> 20 µM	> 20 µM	> 20 µM	> 20 µM	> 20 µM	> 20 µM	> 20 µM
C[C@@H]1C[C@@](C)(O)C[C@H]2c3cc(OCc4cc(F)cc(F)c4)c(OCc4cc(F)cc(F)c4)cc3CCN12	2.81 µM	1.29 µM	1.13 µM	1.29 µM	1.33 µM	1.98 µM	4.45 µM
CCCCCC[C@@H]1C[C@H](O)C[C@H]2c3cc(OCc4ccccc4)c(OCc4ccccc4)cc3CCN12	> 20 µM	> 20 µM	> 20 µM	> 20 µM	> 20 µM	> 20 µM	> 20 µM
O=C1C[C@@H](c2ccccc2)N2CCc3cc(O)c(O)cc3[C@@H]2C1 (relative stereo)	> 20 µM	> 20 µM	> 20 µM	> 20 µM	> 20 µM	> 20 µM	> 20 µM
O=C1C[C@@H](c2ccccc2)N2CCc3cc(OCc4ccccc4)c(OCc4ccccc4)cc3[C@@H]2C1 (relative stereo)	> 20 µM	> 20 µM	> 20 µM	> 20 µM	> 20 µM	> 20 µM	> 20 µM
CC[C@@H]1CC(=O)C/C=C(/C)[C@H]2c3cc(OCc4ccccc4)c(OCc4ccccc4)cc3CCN12 (relative stereo)	> 20 µM	> 20 µM	> 20 µM	> 20 µM	> 20 µM	> 20 µM	> 20 µM
C[C@@H]1C[C@H](O)C[C@H]2c3cc4c(cc3CCN12)OCO4	> 20 µM	> 20 µM	> 20 µM	> 20 µM	> 20 µM	> 20 µM	> 20 µM
CCCCCC[C@@H]1C[C@@H](O)C[C@H]2c3cc(OCc4ccccc4)c(OCc4ccccc4)cc3CCN12	> 20 µM	> 20 µM	> 20 µM	> 20 µM	> 20 µM	> 20 µM	> 20 µM
C[C@@H]1C[C@@H](O)C[C@H]2c3cc(OCc4ccc(C(C)(C)C)cc4)c(OCc4ccc(C(C)(C)C)cc4)cc3CCN12	3.25 µM	2.06 µM	2.04 µM	3.79 µM	2.22 µM	0.86 µM	1.91 µM
